As a reminder, the IC50 is the concentration that gives 50% inhibition. One may read the Ki as the equilibrium dissociation constant of an inhibitor or competing ligand from its target. A higher Ki goes with weaker binding.

For one data set, the system named is A549. The experiment in a line: Cytotoxicity against human A549 cells assessed as reduction in cell viability by MTT assay. The format is cell-based. A general note: Tetrazolium assays rely on reduction of a dye to a coloured formazan, in cell work by metabolically active cells.
The next data set has as its system HepG2. The experiment in a line: Cytotoxicity against human HepG2 cells assessed as reduction in cell viability by MTT assay. The format is cell-based.
The subject of a further data set is HEK293. The data set is described as follows: Cytotoxicity against HEK293 cells assessed as reduction in cell viability by MTT assay. The format is cell-based. The note with it: Homo sapiens.
Data set [1] can be described thus: Toxicity in 1 day post-fertilized zebrafish embryo AB measured up to 120 hrs post-fertilization by microscopic analysis. Details: species or system Danio rerio. The note with it: in vivo, read-out: MTC. In outline: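 Embryos were placed singly per well, 10 per condition, in freshly prepared compound at 2–100 μM with 1% DMSO final. Defects, heart rate, touch-evoked locomotion and survival were scored daily by microscopy; read-out was maximum tolerated concentration.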

Data set [2] has as its target T1, Elastase (Pseudomonas aeruginosa (strain ATCC 15692 / PAO1 / 1C / PRS 101 / LMG12228), UniProt P14756). The experiment in a line: Inhibition of Pseudomonas aeruginosa PA14 LasB using 2-Aminobenzoyl-AlaGly-Leu-Ala-4-Nitrobenzylamide as fluorogenic substrate preincubated for 15 mins followed by substrate addition measured after 60 mins by FRET assay. In outline:
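IC50 from at least two independent experiments, each run in duplicate. Thioacetate analogues were scored as percent inhibition at 200 μM.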

The subject of another data set is Pseudomonas aeruginosa. The data set is described as follows: Toxicity in Pseudomonas aeruginosa PA14 assessed as reduction in bacterial growth after 18 hrs. The format is organism-based. To be noted: in vivo.
Data set [3] addresses T1, Elastase. The experiment in a line: Inhibition of Pseudomonas aeruginosa LasB using aminobenzoyl-Ala-Gly-Leu-Ala-p-nitro-benzyl-amide as fluorogenic substrate by fluorimetric assay.
A further data set concerns Hathewaya histolytica. The experiment in a line: Toxicity in Clostridium histolyticum DSM 1126 assessed as reduction in bacterial growth after 48 hrs. To be noted: in vivo. The format is organism-based. In outline:
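Brain heart infusion broth; inoculum adjusted to McFarland 2 then prediluted 1:100. […] Means of at least two independent determinations.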

The subject of a further data set is Bacillus cereus. The data set is described as follows: Ex vivo inhibition of Bacillus cereus Q1 ColQ1-mediated collagenolytic-activity in pig skin explant assessed as reduction in hydroxyproline release up to 400 uM preincubated for 1 hr followed by skin explant addition and measured upto 24 hrs by spectrophotometric assay. In outline: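 Pig skin explant punches, stored in DMEM with 15% glycerol at −80 °C, incubated in DMEM with 300 nM ColQ1, 4 mM CaCl2 and 10 μM ZnCl2. Compound pre-incubated with the enzyme mixture for 1 h at 37 °C, 5% CO2, then explant added, shaken at 300 rpm at 37 °C. Medium sampled at time points; hydroxyproline measured by absorbance against a hydroxyproline calibration curve.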

Another data set addresses T2, Collagenase ColH (Hathewaya histolytica, UniProt Q46085).
T2 sequence (Q46085 whole entry): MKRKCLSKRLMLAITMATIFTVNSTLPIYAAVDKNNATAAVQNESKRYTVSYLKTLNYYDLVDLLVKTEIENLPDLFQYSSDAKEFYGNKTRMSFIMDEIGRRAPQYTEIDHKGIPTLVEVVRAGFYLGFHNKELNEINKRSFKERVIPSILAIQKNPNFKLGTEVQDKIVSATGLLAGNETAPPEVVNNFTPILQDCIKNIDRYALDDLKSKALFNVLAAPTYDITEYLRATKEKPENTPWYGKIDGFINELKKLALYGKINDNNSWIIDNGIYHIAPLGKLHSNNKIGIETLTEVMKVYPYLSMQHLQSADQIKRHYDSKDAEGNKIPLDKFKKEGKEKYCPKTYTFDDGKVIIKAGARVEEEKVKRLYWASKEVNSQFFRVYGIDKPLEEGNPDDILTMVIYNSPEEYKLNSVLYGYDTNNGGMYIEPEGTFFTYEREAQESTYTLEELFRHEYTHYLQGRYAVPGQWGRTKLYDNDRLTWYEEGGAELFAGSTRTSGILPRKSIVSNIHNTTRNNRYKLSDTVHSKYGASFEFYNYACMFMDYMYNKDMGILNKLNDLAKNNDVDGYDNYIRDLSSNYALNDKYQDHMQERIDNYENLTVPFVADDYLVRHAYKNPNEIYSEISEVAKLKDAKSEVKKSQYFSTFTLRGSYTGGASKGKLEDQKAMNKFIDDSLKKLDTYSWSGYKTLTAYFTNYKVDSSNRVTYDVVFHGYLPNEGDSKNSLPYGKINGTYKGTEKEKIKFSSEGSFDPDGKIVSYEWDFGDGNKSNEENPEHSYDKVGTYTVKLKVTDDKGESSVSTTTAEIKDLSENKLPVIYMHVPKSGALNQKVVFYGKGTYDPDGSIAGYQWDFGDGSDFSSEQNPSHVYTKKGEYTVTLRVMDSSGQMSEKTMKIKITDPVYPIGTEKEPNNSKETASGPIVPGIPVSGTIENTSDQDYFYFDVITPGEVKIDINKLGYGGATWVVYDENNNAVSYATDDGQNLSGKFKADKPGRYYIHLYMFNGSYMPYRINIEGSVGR
The experiment in a line: Inhibition of Clostridium histolyticum ColH peptidase domain expressed in Escherichia coli BL21(DE3) cells using Mca-Ala-Gly-Pro-Pro-Gly-Pro-Dpa-Gly-Arg-NH2 as substrate preincubated for 1 hr followed by substrate addition measured for 2 mins by FRET assay. In outline: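 Peptidolytic ColH-PD activity read by FRET. Compounds were first screened at 1 μM (means of three independent experiments), then tested dose-response with the reducing agent TCEP present. IC50 values came from at least two independent experiments run in duplicate.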

The structures appear in SMILES notation. Activity calls are given as the source filed them. The calls are words filed in the database; no cut-off is given here.

T1 sequence (P14756 whole entry): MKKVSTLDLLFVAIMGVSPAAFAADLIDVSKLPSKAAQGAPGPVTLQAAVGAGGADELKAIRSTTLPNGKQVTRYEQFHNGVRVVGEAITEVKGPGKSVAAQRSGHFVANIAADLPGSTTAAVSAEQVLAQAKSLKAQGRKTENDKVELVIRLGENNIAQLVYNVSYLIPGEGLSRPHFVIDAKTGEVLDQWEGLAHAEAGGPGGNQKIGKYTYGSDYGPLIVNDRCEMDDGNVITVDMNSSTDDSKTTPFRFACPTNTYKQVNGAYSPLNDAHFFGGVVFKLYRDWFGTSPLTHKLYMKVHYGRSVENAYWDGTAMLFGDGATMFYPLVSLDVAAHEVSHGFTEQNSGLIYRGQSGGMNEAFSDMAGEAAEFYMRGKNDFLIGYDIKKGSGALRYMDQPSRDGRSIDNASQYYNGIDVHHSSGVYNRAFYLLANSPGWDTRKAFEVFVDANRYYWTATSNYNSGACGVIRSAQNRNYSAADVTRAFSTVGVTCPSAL

For `O=C(CS)Nc1ccc(Cl)c(Cl)c1`, the half-inhibitory concentration (IC50) in the data set with A549, in the data set on HepG2 and in the data set on HEK293 was over 100 µM each time. The MNTC in [1] amounted to 10 µM.
As for `CC(=O)SCC1CC(=O)N(c2ccc(C(C)=O)cc2)C1=O` (stereo unspecified), the IC50 on Elastase [2] is over 200 µM.
Same read-out and setting: the same measure for `CC(=O)SC1CC(=O)N(c2ccc(Cl)c(Cl)c2)C1=O` (stereo unspecified): over 200 µM.
On the same count and under the same terms, the same measure for `CC(=O)SC1CC(=O)N(c2ccc(OC(F)(F)F)c(Cl)c2)C1=O` (stereo unspecified): over 200 µM.
Regarding `O=C1CC(S)C(=O)N1c1ccc(Cl)c(Cl)c1` (stereo unspecified), the IC50 in the data set with A549, in the data set on HepG2 and with HEK293 was over 100 µM throughout. Besides, in the data set on Pseudomonas aeruginosa, the MIC was over 100 µM.
With `O=C1CC(S)C(=O)N1c1ccc(F)c(F)c1` (stereo unspecified), the MIC with Pseudomonas aeruginosa is over 100 µM. In data set [1], the MNTC is at least 30 µM.
`COc1ccc(N2C(=O)CC(SC(C)=O)C2=O)cc1` (stereo unspecified) yielded an IC50 against Elastase [2] of over 200 µM.
In turn, `NC(=O)[C@H](Cc1ccc(O)cc1)NC(=O)[C@H](Cc1c[nH]c2ccccc12)NC(=O)CS` displayed a Ki at Elastase [3] of 40.5 nM. This counts as double-digit nanomolar.
With `CC(=O)c1ccc(N2C(=O)CC(S)C2=O)cc1` (stereo unspecified), in the data set on Hathewaya histolytica, the MIC is over 100 µM. Further, the 50% inhibitory concentration (IC50) in the data set with A549, with HepG2 and in the data set with HEK293 was over 100 µM in each case. In the data set with Bacillus cereus, the inhibition entry was “Active”. In addition, the MNTC in data set [1] was at least 30 µM.
As for `O=C1CC(CS)C(=O)N1c1ccc(F)c(F)c1` (stereo unspecified), the MIC in the data set on Pseudomonas aeruginosa was over 100 µM.
At Elastase [2], `CC(=O)SCC1CC(=O)N(c2ccccc2)C1=O` (stereo unspecified) displayed an IC50 of over 200 µM.
On the same count and under the same terms, for `CC(=O)SCC1CC(=O)N(c2ccc(Cl)c(Cl)c2)C1=O` (stereo unspecified) the value was over 200 µM; for `COc1ccc(N2C(=O)CC(CSC(C)=O)C2=O)cc1` (stereo unspecified), over 200 µM.
In the case of `CC(=O)c1ccc(N2C(=O)CC(CS)C2=O)cc1` (stereo unspecified), the IC50 against Elastase [2] was over 200 µM.
`CC(=O)c1ccc(NC(=O)CS)cc1`: the IC50 with A549 was over 100 µM; against Collagenase ColH, 17 nM; in the data set on HepG2, over 100 µM; in the data set on HEK293, over 100 µM.
In the case of `O=C1CC(CS)C(=O)N1c1ccc(Cl)c(Cl)c1` (stereo unspecified), in the data set on Pseudomonas aeruginosa, the MIC is over 100 µM.
